Test results reported in ChEMBL document CHEMBL3580590, “A Developability-Focused Optimization Approach Allows Identification of in Vivo Fast-Acting Antimalarials: N-[3-[(Benzimidazol-2-yl)amino]propyl]amides” (J Med Chem, 2015).
Values after ≈ are worked out from the molar mass of the structure shown. Active and inactive are the calls of the source. No cut-off for these calls is given here.

Columns and labels:
Plasmodium falciparum [1] = experiment: Antimalarial activity against Plasmodium falciparum 3D7A infected in red blood cells assessed as inhibition of parasite growth after 24 hrs by [3H]hypoxanthine incorporation assay; format: functional, organism-based
How it was run: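 P. falciparum 3D7 parasitized RBC (0.5% parasitemia, 2% hematocrit) in RPMI-1640 with 5% albumax and 5 μM hypoxanthine. 3H-hypoxanthine was then added for a further 24 h. Cells were harvested onto glass-fiber filters and incorporation was read by scintillation; IC50 was derived.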

[2] = biological target: Voltage-gated inwardly rectifying potassium channel KCNH2 (Homo sapiens, UniProt Q12809); experiment: Inhibition of human ERG by IonWorks electrophysiology
[3] = Selectivity index, ratio of TC50 for human HepG2 cells to IC50 for Plasmodium falciparum 3D7A; format: toxicity, cell-based; conditions: read-out: Selectivity Index
[4] = Kinetic solubility of the compound in DMSO/phosphate buffered saline at pH 7.4 by chemiluminescent nitrogen detection method; format: physicochemical; conditions: read-out: Kinetic_solubility
How it was run: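 Kinetic solubility from DMSO stock solution in phosphate-buffered saline, pH 7.4, quantified by chemiluminescent nitrogen detection.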

[5] = Cytotoxicity against human HepG2 cells by ATP bioluminescene method; format: cell-based; conditions: read-out: TC50 (the source's name)
[6] = Oral bioavailability in CD1 mouse at 10 mg/kg administered via gavage by LC-MS/MS analysis; format: ADME, organism-based; conditions: in vivo
How it was run: (§1)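 Mice were dosed IV at 1 mg/kg (0.1 mg/mL in 20% encapsine, 5% DMSO in saline) or PO at 10 mg/kg (1 mg/mL suspension in 1% methylcellulose), 10 mL/kg each. After IV dosing, blood was sampled from 5 min to 24 h. Blood was mixed 1:1 with 0.1% saponine and frozen at −80 °C. Samples were acetonitrile-extracted and analyzed by positive-ESI LC-MS/MS.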

[7] = Solubility of the compound in fasted state simulated intestinal fluid; format: ADME
[8] = Clearance in CD1 mouse at 1 mg/kg, iv by LC-MS/MS analysis; format: ADME, organism-based; conditions: in vivo; how it was run: as §1
Plasmodium falciparum [9] = experiment: Antimalarial activity against chloroquine and pyrimethamine-resistant Plasmodium falciparum V1/S assessed as inhibition of parasite growth; format: functional, organism-based
How it was run: (§2)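 Growth inhibition by [3H]-hypoxanthine incorporation, which tracks parasite growth. Parasitised RBC culture (0.5% parasitemia, 2% haematocrit) in RPMI-1640 with 5% Albumax and 5 μM hypoxanthine, exposed to serial drug dilutions. Cells harvested onto glass-fibre filters, radioactivity counted, IC50 derived.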

Plasmodium falciparum [10] = experiment: Antimalarial activity against erythrocytic stage of Plasmodium falciparum 3D70087/N9 infected in NSG mouse engrafted with human erythrocytes assessed as parasite killing at 100 mg/kg, po qd for 4 days starting from day 3 to day 6 after parasite infection measured 48 hrs after initiation of drug treatment by Giemsa-staining based microscopy; format: functional, organism-based
Plasmodium falciparum [11] = experiment: Antimalarial activity against chloroquine and pyrimethamine-resistant Plasmodium falciparum W2 assessed as inhibition of parasite growth; format: functional, organism-based; how it was run: as §2
Plasmodium falciparum [12] = conditions: 3D70087/N9, 100 mg/kg

Sequence of Voltage-gated inwardly rectifying potassium channel KCNH2 (Q12809 whole entry): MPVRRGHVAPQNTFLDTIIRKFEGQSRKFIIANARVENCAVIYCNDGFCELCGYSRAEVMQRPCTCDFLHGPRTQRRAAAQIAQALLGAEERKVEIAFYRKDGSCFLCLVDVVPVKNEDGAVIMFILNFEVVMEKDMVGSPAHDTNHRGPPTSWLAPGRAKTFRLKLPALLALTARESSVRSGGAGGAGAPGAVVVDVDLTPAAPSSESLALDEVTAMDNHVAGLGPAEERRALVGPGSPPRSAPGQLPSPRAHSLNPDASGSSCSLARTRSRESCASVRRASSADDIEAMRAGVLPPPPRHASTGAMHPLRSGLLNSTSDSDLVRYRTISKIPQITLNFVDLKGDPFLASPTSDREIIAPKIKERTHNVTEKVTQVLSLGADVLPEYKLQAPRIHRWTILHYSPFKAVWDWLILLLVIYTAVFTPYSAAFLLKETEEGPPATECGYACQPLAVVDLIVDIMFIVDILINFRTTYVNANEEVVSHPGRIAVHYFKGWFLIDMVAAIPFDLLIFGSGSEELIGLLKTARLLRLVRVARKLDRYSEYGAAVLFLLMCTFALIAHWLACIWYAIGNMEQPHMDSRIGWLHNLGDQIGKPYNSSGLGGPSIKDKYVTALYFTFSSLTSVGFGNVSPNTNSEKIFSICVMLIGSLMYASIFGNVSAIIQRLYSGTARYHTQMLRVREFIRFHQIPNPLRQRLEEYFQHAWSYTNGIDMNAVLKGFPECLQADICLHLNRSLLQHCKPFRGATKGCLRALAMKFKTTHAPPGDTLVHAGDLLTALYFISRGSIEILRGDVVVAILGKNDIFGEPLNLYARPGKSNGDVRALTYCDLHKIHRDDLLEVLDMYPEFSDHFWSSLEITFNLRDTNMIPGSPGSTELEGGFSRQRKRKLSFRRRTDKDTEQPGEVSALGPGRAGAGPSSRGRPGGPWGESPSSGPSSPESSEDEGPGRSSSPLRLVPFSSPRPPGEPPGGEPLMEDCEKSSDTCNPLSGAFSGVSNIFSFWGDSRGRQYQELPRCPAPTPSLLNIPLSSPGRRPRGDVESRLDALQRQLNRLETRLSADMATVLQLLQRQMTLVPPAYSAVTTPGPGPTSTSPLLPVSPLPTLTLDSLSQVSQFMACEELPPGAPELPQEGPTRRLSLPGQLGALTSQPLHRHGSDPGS

SMILES	IC50 (Plasmodium falciparum [1]) [nM]	other results
O=C(NCCCNc1nc2ccccc2[nH]1)c1cccc(C(F)(F)F)c1	140	–
O=C(NCCCNc1nc2ccccc2[nH]1)c1ccccc1	3170	–
O=C(c1cc(Cl)cc(Cl)c1)N1CCN(c2nc3ccccc3[nH]2)CC1	2520	–
O=C(NCCCNc1nc2ccccc2[nH]1)c1cccc(CO)c1	> 5000	–
CC(C)(C)OC(=O)N1CCC(C(=O)NCCCNc2nc3ccccc3[nH]2)CC1	900	IC50 [2]: > 50100 nM; selectivity ratio [3]: > 111; solubility kinetic [4]: 393 µM (≈ 158 µg/mL); CC50 [5]: > 100000 nM
O=C(NCCCNc1nc2ccccc2[nH]1)c1cc(Cl)ccc1Cl	1210	–
O=C(NCCCCc1nc2ccccc2[nH]1)c1cc(Cl)cc(Cl)c1	> 5000	–
O=C(NCC1(CNc2nc3ccccc3[nH]2)CC1)c1cc(Cl)cc(Cl)c1	1030	–
N#Cc1ccc2[nH]c(NCCCNC(=O)c3cc(Cl)cc(Cl)c3)nc2c1	1470	–
O=C(Nc1cccc(-c2nc3ccccc3[nH]2)c1)c1cc(Cl)cc(Cl)c1	1520	IC50 [2]: > 14800 nM; selectivity ratio [3]: 17.3; solubility kinetic [4]: 64 µM (≈ 24.5 µg/mL); CC50 [5]: 26300 nM
O=C(NCC(O)CNc1nc2ccccc2[nH]1)c1cc(Cl)cc(Cl)c1 (stereo unspecified)	1380	–
Cn1cccc1C(=O)NCCCNc1nc2ccccc2[nH]1	> 5000	–
COC(=O)c1cccc(C(=O)NCCCNc2nc3ccccc3[nH]2)c1	630	–
O=C(NC1(c2nc3ccccc3[nH]2)CC1)c1cc(Cl)cc(Cl)c1	> 5000	–
O=C(NCCCNc1nc2cccnc2[nH]1)c1cc(Cl)cc(Cl)c1	2540	–
CN(C)Cc1ccc(C(=O)NCCCNc2nc3ccccc3[nH]2)cc1	2260	–
COC(=O)c1ccc2[nH]c(NCCCNC(=O)c3cc(Cl)cc(Cl)c3)nc2c1	150	solubility kinetic [4]: 29 µM (≈ 12.2 µg/mL); CC50 [5]: 25700 nM
CN(CCCNc1nc2ccccc2[nH]1)C(=O)c1cc(Cl)cc(Cl)c1	> 5000	–
Cn1c(NCCCNC(=O)c2cc(Cl)cc(Cl)c2)nc2ccccc21	> 5000	–
O=C(NCCCNc1nc2ccccc2[nH]1)c1ccc(CN2CCCC2)cc1	2300	solubility kinetic [4]: 322 µM (≈ 122 µg/mL); CC50 [5]: > 100000 nM
CN(C)C(=O)c1cccc(C(=O)NCCCNc2nc3ccccc3[nH]2)c1	> 5000	–
CN1CCN(Cc2ccc(C(=O)NCCCNc3nc4ccccc4[nH]3)cc2)CC1	> 5000	–
O=C(NCCCNc1nc2ccccc2[nH]1)c1ccccn1	> 5000	–
O=C(NCCCNc1nc2ccccc2[nH]1)c1cc(F)cc(F)c1	320	–

SMILES	IC50 (Plasmodium falciparum [1]) [nM]	other results
O=C(O)c1ccc2[nH]c(NCCCNC(=O)c3cc(Cl)cc(Cl)c3)nc2c1	> 5000	–
O=C(NCCCNc1nc2ccccc2[nH]1)C1CCC(O)CC1 (stereo unspecified)	> 5000	–
O=C(NCCCNc1nc2ccccc2[nH]1)c1cccnc1	> 5000	–
COc1c(Cl)cc(C(=O)NCCCNc2nc3ccccc3[nH]2)cc1Cl	100	–
O=C(NCCCNc1nc2ccccc2[nH]1)c1cccc(Cl)c1Cl	3420	–
O=C(NCCCNc1nc2ccccc2[nH]1)C1CCC(CO)CC1 (stereo unspecified)	> 5000	–
CC(CCNC(=O)c1cc(Cl)cc(Cl)c1)Nc1nc2ccccc2[nH]1 (stereo unspecified)	1580	–
O=C(NCCCNc1nc2ccccc2[nH]1)C1CCOCC1	2640	–
O=C(NCCCNc1nc2ccccc2[nH]1)c1cccc(Cl)c1	300	–
O=C(NCCCNc1nc2ccccc2[nH]1)c1ccc2c(c1)OCCO2	1650	–
Cc1ccc(C(=O)NCCCNc2nc3ccccc3[nH]2)o1	2260	–
O=C(NCCCNc1nc2ccccc2[nH]1)c1ccc(Cl)c(Cl)c1	170	–
O=C(NCCCNc1nc2ccccc2[nH]1)c1cc(Cl)c(O)c(Cl)c1	> 5000	–
O=C(NC1CCN(c2nc3ccccc3[nH]2)C1)c1cc(Cl)cc(Cl)c1 (stereo unspecified)	> 5000	–
Cc1ccc(C(=O)NCCCNc2nc3ccccc3[nH]2)s1	1830	–
O=C(NCCCNc1nc2ccccc2[nH]1)c1ccc(Cl)cc1	1080	–
O=C(NCCCNc1nc2ccccc2[nH]1)c1ccnc(C(F)(F)F)c1	250	solubility kinetic [4]: 349 µM (≈ 127 µg/mL); CC50 [5]: > 100000 nM
O=C(NCCCNc1nc2ccccc2[nH]1)c1cc(Cl)cc(Cl)c1	94	bioavailability [6]: 81%; solubility [7]: > 100 µg/mL; clearance [8]: 39.7 mL/min/kg; IC50 (Plasmodium falciparum [9]): 1030 nM; solubility kinetic [4]: 239 µM (≈ 86.8 µg/mL); Activity (Plasmodium falciparum [10]): Active; IC50 (Plasmodium falciparum [11]): 410 nM; inhibition (Plasmodium falciparum [12]): Active; CC50 [5]: 36300 nM
O=C(NCCCNc1nc2ccccc2[nH]1)c1cncc(Cl)c1	460	–
O=C(NCCCCNc1nc2ccccc2[nH]1)c1cc(Cl)cc(Cl)c1	400	–
O=C(NCCCNc1nc2ccccc2[nH]1)c1cccc(O)c1	> 5000	–
O=C(NCCCNc1nc2ccccc2[nH]1)c1cccc(CN2CCCC2)c1	> 5000	–
O=C(NCCCNc1nc2ccccc2[nH]1)c1ccc2c(c1)OCO2	3360	–
O=C(NCCNc1nc2ccccc2[nH]1)c1cc(Cl)cc(Cl)c1	1830	–

SMILES	IC50 (Plasmodium falciparum [1]) [nM]	other results
O=C(CCNC(=O)c1cc(Cl)cc(Cl)c1)Nc1nc2ccccc2[nH]1	4180	–
N#Cc1cccc(C(=O)NCCCNc2nc3ccccc3[nH]2)c1	380	–
O=C(O)c1cccc(C(=O)NCCCNc2nc3ccccc3[nH]2)c1	> 5000	–
O=C(NCCCNc1nc2ccccc2[nH]1)c1ccc2c(c1)CCO2	3260	–
O=C(NCCCNc1nc2ccccc2[nH]1)c1ccncc1	> 5000	–
CN(CCCNC(=O)c1cc(Cl)cc(Cl)c1)c1nc2ccccc2[nH]1	1800	–
O=C(Cc1cccc(Cl)c1)NCCCNc1nc2ccccc2[nH]1	660	–
O=C(NCCCNc1nc2ccccc2[nH]1)c1ccccc1Cl	1050	–
CCc1nc(N)nc(N)c1-c1ccc(Cl)cc1 [PYRIMETHAMINE]	68	IC50 (Plasmodium falciparum [9]): > 20000 nM; IC50 (Plasmodium falciparum [11]): > 20000 nM
COc1cc(OC)cc(C(=O)NCCCNc2nc3ccccc3[nH]2)c1	330	–
O=C(NCCCNc1nc2ccncc2[nH]1)c1cc(Cl)cc(Cl)c1	1060	–
CC(CNC(=O)c1cc(Cl)cc(Cl)c1)CNc1nc2ccccc2[nH]1 (stereo unspecified)	520	–
O=C(NCCCNc1nc2ccccc2[nH]1)C1CCCCC1	1800	–
N#Cc1ccc(C(=O)NCCCNc2nc3ccccc3[nH]2)cc1F	1370	–
O=C(NCCCNc1nc2ccccc2[nH]1)c1c(Cl)cccc1Cl	> 5000	–
O=C(NCCCNc1nc2cc(F)ccc2[nH]1)c1cc(Cl)cc(Cl)c1	120	–
CS(=O)(=O)Nc1cccc(C(=O)NCCCNc2nc3ccccc3[nH]2)c1	> 5000	–
O=C(NCCCNc1nc2ccccc2[nH]1)c1cccc(OC(F)(F)F)c1	370	–
COc1cccc(C(=O)NCCCNc2nc3ccccc3[nH]2)c1	930	–
Cc1cccc(C(=O)NCCCNc2nc3ccccc3[nH]2)c1	970	–
O=C(NCCCNc1nc2ccccc2[nH]1)C1CCNCC1	> 5000	–
O=C(NCCCNc1nc2c(F)cccc2[nH]1)c1cc(Cl)cc(Cl)c1	300	–
O=C(NCCCNc1nc2ccccc2[nH]1)c1ccc(Cl)cc1Cl	4030	–
